Source: ChEMBL document CHEMBL1148322, “Synthesis and quantitative structure-activity relationship of hydrazones of N-amino-N'-hydroxyguanidine as electron acceptors for xanthine oxidase” (J Med Chem, 2004)

Each compound was assayed against Xanthine dehydrogenase/oxidase (Bos taurus, UniProt P80457) (assay: Electron acceptor activity on bovine milk xanthine oxidase using xanthine as reducing substrate). Details: cattle.
Procedure, shortened: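 Run anaerobically at 25 °C in a sealed cuvette with 25 mM Tris-HCl, 1 mM EDTA, pH 7.5. All solutions were argon-gassed for at least 10 min, and the reaction was started by injecting milk xanthine oxidase. Readings from anaerobic controls lacking the acceptor were subtracted. Uric acid formation was read as the increase in absorbance at 295 nm (ε 12.4 mmol⁻¹ cm⁻¹), expressed per min per unit enzyme, as the mean of three determinations.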

Sequence of Xanthine dehydrogenase/oxidase (P80457 whole entry): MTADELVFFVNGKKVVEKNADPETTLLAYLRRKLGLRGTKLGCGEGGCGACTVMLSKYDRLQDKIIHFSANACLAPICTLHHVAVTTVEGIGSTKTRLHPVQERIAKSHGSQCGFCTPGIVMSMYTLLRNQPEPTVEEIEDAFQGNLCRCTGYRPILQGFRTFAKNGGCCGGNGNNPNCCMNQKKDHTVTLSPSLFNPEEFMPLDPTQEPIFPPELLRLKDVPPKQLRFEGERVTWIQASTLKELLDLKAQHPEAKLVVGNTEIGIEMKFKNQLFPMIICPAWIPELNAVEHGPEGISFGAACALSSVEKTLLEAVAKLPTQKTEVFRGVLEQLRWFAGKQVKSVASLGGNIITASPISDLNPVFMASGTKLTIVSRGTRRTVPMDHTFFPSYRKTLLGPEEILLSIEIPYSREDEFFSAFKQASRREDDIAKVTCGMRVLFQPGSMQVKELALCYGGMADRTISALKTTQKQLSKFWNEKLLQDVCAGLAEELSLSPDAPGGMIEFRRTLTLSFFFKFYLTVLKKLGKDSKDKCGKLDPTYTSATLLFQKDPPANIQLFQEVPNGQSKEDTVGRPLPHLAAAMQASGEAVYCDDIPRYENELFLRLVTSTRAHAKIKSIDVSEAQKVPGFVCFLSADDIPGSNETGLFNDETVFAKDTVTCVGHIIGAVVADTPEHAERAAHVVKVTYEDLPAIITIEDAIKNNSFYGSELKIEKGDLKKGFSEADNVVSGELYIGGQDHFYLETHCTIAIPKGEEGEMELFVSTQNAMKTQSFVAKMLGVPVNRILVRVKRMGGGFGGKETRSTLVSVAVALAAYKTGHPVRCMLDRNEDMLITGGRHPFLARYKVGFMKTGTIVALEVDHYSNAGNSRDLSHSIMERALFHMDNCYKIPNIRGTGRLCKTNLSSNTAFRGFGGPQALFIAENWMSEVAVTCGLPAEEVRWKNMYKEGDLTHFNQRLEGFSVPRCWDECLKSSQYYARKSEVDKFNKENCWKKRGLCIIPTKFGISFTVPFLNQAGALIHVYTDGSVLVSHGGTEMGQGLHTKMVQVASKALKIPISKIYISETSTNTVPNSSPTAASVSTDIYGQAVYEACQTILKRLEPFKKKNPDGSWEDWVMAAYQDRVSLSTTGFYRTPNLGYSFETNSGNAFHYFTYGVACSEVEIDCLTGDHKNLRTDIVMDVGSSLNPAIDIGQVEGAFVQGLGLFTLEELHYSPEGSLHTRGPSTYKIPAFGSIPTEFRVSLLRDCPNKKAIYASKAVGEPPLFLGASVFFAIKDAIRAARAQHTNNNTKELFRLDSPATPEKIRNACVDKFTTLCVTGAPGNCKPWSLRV

Compound | Acceptor activity
N=C(NO)N/N=C/c1cccc2c1OCO2 | 44.7
COc1ccc(OC)c([N+](=O)[O-])c1/C=N/NC(=N)NO | 47.3
COc1cc(OC)c(/C=N/N=C(\N)NO)c(OC)c1 | 10.8
COc1ccccc1/C=N/N=C(\N)NO | 59.7
N=C(NO)N/N=C/c1c([N+](=O)[O-])cccc1[N+](=O)[O-] | 154.5
N=C(NO)N/N=C/c1ccccc1F | 49.6
COc1cc(Br)cc(/C=N/NC(=N)NO)c1O | 72.4
N=C(NO)N/N=C/c1ccc(Cl)cc1 | 57.9
COc1cc([N+](=O)[O-])c([N+](=O)[O-])c(/C=N/NC(=N)NO)c1OC | 52.9
CCN(CC)c1ccc(/C=N/NC(=N)NO)cc1 | 62.1
N=C(NO)N/N=C/c1ccc(Br)cc1 | 82.1
N=C(NO)N/N=C/c1c(Cl)cccc1[N+](=O)[O-] | 44
N=C(NO)N/N=C/c1ccccc1Br | 72.9
N=C(NO)N/N=C/c1ccc(F)cc1 | 43.2
N=C(NO)N/N=C/c1cc(O)ccc1[N+](=O)[O-] | 31.5
N=C(NO)N/N=C/c1ccc(Br)c([N+](=O)[O-])c1 | 35
COc1ccc(/C=N/NC(=N)NO)cc1O | 68.9
N=C(NO)N/N=C/c1ccc(O)cc1 | 64.2
COc1cc([N+](=O)[O-])c(/C=N/NC(=N)NO)c(Cl)c1OC | 48.8
COc1cccc(/C=N/NC(=N)NO)c1O | 45.5
COc1ccc(/C=N/NC(=N)NO)cc1 | 50.9
CN(C)c1ccc(/C=N/NC(=N)NO)cc1 | 41
N=C(NO)N/N=C/c1ccccc1Cl | 90.2
COc1ccc(OC)c(/C=N/N=C(\N)NO)c1 | 42.3
COc1cc(/C=N/NC(=N)NO)c(Br)c(OC)c1OC | 119.5
N=C(NO)N/N=C/c1c(Cl)ccc([N+](=O)[O-])c1[N+](=O)[O-] | 216.3

Compound | Acceptor activity
COc1ccc(/C=N/NC(=N)NO)c(Cl)c1OC | 155.6
N/C(=N\O)N/N=C/c1ccc(O)c(O)c1O | 40.5
N/C(=N\O)N/N=C/c1cccc([N+](=O)[O-])c1 | 24.4
N=C(NO)N/N=C/c1cccc(Cl)c1 | 45.4
COc1cccc(OC)c1/C=N/NC(=N)NO | 13.2
COc1cc(OC)c(/C=N/NC(=N)NO)cc1Br | 16.3
COc1cc(OC)c(OC)cc1/C=N/N=C(\N)NO | 29.7
N=C(NO)N/N=C/c1ccc([N+](=O)[O-])cc1 | 94.2
COc1cc(O)c(/C=N/N=C(\N)NO)c(OC)c1 | 101.7
N=C(NO)N/N=C/c1c(Cl)ccc(Cl)c1[N+](=O)[O-] | 68.3
N/C(=N\O)N/N=C/c1cccc(F)c1 | 56.2
COc1ccc([N+](=O)[O-])c(/C=N/NC(=N)NO)c1OC | 22
N/C(=N\O)N/N=C/c1ccccc1O | 33.8
N=C(NO)N/N=C/c1ccccc1[N+](=O)[O-] | 56.4
COc1ccc(/C=N/N=C(\N)NO)c(OC)c1OC | 81.5
N=C(NO)N/N=C/c1ccc(O)cc1O | 72.9
COc1cc(/C=N/NC(=N)NO)cc(OC)c1 | 30.7
N=C(NO)N/N=C/c1cccc(O)c1O | 43.7
N=C(NO)N/N=C/c1cc([N+](=O)[O-])ccc1O | 25.8
COc1ccc(/C=N/NC(=N)NO)cc1Br | 35.6
COc1cc(/C=N/N=C(\N)NO)cc(OC)c1OC | 54.6
N=C(NO)N/N=C/c1ccc([N+](=O)[O-])cc1[N+](=O)[O-] | 295.7
N/C(=N\O)N/N=C/c1ccc(Cl)c([N+](=O)[O-])c1 | 42.1
COc1cc([N+](=O)[O-])cc(/C=N/NC(=N)NO)c1OC | 0.8
COc1cccc(/C=N/NC(=N)NO)c1 | 55
